Data on 16 molecules can be found in ChEMBL document CHEMBL1145973 (J Med Chem, 2003).

Molecules are shown by their SMILES.

The target of assay [1] is Delta-type opioid receptor (Homo sapiens, UniProt P41143). In words: Displacement of [3H]diprenorphine from human Opioid receptor delta 1 epressing HEK293 cells. Format: cell-based. In short, it runs like this: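 Human DOR-1 stably transfected into HEK-293 cells; competition binding against 3H-diprenorphine. Mean ± SD of duplicate measurements.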
A general note: In a radioligand displacement assay an active substance lowers the binding of a labelled ligand.

For assay [2], the target named is Opioid receptors; mu & delta (Homo sapiens) (UniProt P41143+P35372). The experiment in a line: Relative affinity for delta and mu opioid receptors. The class given is protein assay.
Assay [3] has as its target Opioid receptors; mu & kappa (Homo sapiens) (UniProt P41145+P35372). The experiment in a line: Relative affinity for kappa 1 and mu opioid receptors. The class given is protein assay. In short, it runs like this:
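Ratio of Ki at KOR, from 3H-U-69,593 competition in guinea pig cerebellum, to Ki at MOR, from 3H-DAMGO competition on hMOR-1 in CHO cells.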

Assay [4] concerns the target T1, Mu-type opioid receptor (Homo sapiens, UniProt P35372). The experiment in a line: Efficacy for Opioid receptor mu 1-mediated [35S]GTP-gamma-S incorporation into CHO membrane preparations. The class given is functional. For orientation: GTPγS is a poorly hydrolysed GTP analogue; its binding reports G protein activation.
Assay [5] concerns the target T1, Mu-type opioid receptor. In words: Displacement of [3H]DAMGO from human Opioid receptor mu 1 expressing CHO cells. The class given is cell-based.
For assay [6], the target named is Kappa-type opioid receptor (Cavia porcellus, UniProt P41144). In words: Displacement of 3H-U-69,593 from Opioid receptor kappa 1 in guinea pig cerebellum preparation. The class given is tissue-based.
The target of assay [7] is T1, Mu-type opioid receptor. The experiment in a line: Specific binding of GTP-gamma -35S to G proteins in CHO membrane preparation stably transfected with human Opioid receptor mu 1 in the presence of GDP and 10 uM compound. Format: cell membranes. An outline of the steps: (§1)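 Human MOR-1 stably transfected into CHO cells; membrane preparations incubated with GDP and test compound at 10 µM. Specific [35S]GTP-γ-S binding to G proteins is expressed as a percentage of DAMGO-induced specific binding. Mean ± SD of quadruplicate measurements.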

In assay [8] the target is T1, Mu-type opioid receptor. In words: Compound tested at 10 uM for the ability to induce Opioid receptor mu 1-mediated binding of [35S]GTP-gamma-S to G proteins in CHO membrane preparations. The class given is functional, cell membranes. In short, it runs like this: as §1

Sequence of Kappa-type opioid receptor (P41144 whole entry): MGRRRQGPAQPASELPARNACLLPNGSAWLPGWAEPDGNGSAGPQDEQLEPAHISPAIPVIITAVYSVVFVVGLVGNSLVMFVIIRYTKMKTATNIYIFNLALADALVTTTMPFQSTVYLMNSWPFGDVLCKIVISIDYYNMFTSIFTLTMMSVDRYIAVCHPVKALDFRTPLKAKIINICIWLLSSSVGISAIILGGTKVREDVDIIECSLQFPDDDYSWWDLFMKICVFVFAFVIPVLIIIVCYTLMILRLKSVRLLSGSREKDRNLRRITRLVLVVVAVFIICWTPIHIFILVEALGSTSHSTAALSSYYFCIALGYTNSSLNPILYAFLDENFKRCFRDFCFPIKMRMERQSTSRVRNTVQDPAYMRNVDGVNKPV
Sequence of Delta-type opioid receptor (P41143 whole entry): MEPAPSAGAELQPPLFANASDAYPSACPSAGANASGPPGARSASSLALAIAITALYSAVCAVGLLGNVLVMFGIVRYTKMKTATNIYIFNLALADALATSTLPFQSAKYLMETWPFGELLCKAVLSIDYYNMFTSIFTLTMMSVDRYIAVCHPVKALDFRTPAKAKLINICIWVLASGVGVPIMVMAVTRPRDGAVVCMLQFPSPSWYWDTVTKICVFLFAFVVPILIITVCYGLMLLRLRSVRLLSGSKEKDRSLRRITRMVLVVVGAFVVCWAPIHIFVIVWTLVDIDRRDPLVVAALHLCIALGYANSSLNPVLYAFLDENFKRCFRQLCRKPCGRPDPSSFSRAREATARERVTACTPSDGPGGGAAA
T1 sequence (P35372 whole entry): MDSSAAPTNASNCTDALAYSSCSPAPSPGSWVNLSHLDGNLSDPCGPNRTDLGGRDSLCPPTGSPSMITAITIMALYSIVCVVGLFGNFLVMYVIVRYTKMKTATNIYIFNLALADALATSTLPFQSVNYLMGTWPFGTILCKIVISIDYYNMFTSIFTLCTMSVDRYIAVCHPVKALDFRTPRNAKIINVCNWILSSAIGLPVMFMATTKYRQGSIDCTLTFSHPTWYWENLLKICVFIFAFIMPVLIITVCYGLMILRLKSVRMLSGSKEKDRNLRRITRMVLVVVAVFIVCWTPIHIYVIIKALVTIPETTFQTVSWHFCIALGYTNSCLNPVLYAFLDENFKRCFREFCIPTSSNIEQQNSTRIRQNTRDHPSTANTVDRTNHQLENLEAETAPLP
Sequence of Opioid receptors; mu & delta (Homo sapiens) (P35372 whole entry, looked up): as the sequence (P35372 whole entry) above
Sequence of Opioid receptors; mu & delta (Homo sapiens) (P41143 whole entry, looked up): as the sequence (P41143 whole entry) above
Sequence of Opioid receptors; mu & kappa (Homo sapiens) (P35372 whole entry, looked up): as the sequence (P35372 whole entry) above
Sequence of Opioid receptors; mu & kappa (Homo sapiens) (P41145 whole entry, looked up): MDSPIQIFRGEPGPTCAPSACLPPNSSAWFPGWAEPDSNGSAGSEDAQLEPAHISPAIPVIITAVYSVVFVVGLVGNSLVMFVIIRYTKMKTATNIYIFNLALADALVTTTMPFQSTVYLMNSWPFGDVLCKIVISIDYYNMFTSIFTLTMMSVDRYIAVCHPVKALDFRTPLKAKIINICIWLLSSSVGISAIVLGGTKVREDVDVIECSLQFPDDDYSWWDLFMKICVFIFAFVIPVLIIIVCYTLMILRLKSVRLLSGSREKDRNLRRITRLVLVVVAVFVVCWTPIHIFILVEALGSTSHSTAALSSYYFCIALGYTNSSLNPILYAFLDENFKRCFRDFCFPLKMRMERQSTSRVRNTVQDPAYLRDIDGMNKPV

One may read the Ki as a dissociation constant, usually derived from enzyme kinetics or from competition with a known ligand. A higher Ki goes with a looser hold on the target. Regarding `Cc1cc(O)cc(C)c1C[C@H](N)[C@H](O)C/C=C/[C@@H](O)[C@@H](Cc1ccccc1)C(=O)NCCc1ccccc1`, the Ki in assay [1] was determined as 66 nM; on Mu-type opioid receptor [5], 0.72 nM; in assay [6], 69 nM. Also, the Ratio in assay [2] is 91; in assay [3] it was 96. This molecule registered a GTP-gamma35S bound at Mu-type opioid receptor [4] of 27%.

As to `Cc1cc(O)cc(C)c1C[C@H](N)[C@@H](O)C/C=C/[C@H](O)[C@@H](Cc1ccccc1)C(=O)O[C@H](CO)Cc1ccccc1`, the inhibition constant (Ki) in assay [1] is 17 nM; at Mu-type opioid receptor [5], 0.44 nM; in assay [6] it was 85 nM. The Ratio in assay [2] turned out to be 39; in assay [3], 190. In addition, on Mu-type opioid receptor [7], the GTP-gamma35S bound was 62%.

As to `Cc1cc(O)cc(C)c1C[C@H](N)[C@@H](O)C/C=C/[C@H](O)[C@@H](Cc1ccccc1)C(=O)O[C@@H](Cc1ccccc1)C(N)=O`, the Ki is 21 nM in assay [1] and 126 nM in assay [6]. In addition, the Ratio in assay [2] worked out at 46; in assay [3], 280. In addition, the GTP-gamma35S bound on Mu-type opioid receptor [4] stood at 47%.

Take `Cc1cc(O)cc(C)c1C[C@H](N)[C@H](O)C/C=C/[C@H](O)[C@@H](Cc1ccccc1)C(=O)N[C@@H](Cc1ccccc1)C(N)=O`: the figures for the Ki (in assay [1]; on Mu-type opioid receptor [5]; in assay [6]) were 46 nM, 1.2 nM and 15 nM, respectively. Also, the Ratio in assay [2] was found to be 38; in assay [3], 13. Further, the GTP-gamma35S bound on Mu-type opioid receptor [4] amounted to 14%.

In the case of `Cc1cc(O)cc(C)c1C[C@H](N)[C@@H](O)C/C=C/[C@@H](O)[C@H](Cc1ccccc1)C(=O)NCCc1ccccc1`, the Ki in assay [1] was found to be 119 nM; at Mu-type opioid receptor [5] it was 0.64 nM; in assay [6] it was 60 nM. Besides, the Ratio stood at 190 in assay [2] and 94 in assay [3]. Also, the GTP-gamma35S bound at Mu-type opioid receptor [4] was 52%.

With `Cc1cc(O)cc(C)c1C[C@H](N)[C@H](O)C/C=C/[C@@H](O)[C@@H](Cc1ccccc1)C(=O)N[C@@H](Cc1ccccc1)C(N)=O`, the values for the Ki (in assay [1]; on Mu-type opioid receptor [5]; in assay [6]) were 85 nM, 1.6 nM and 25 nM, respectively. The Ratio in assay [2] came to 53; in assay [3], 16. For the same molecule, the GTP-gamma35S bound on Mu-type opioid receptor [4] came out at 43%.

On to `Cc1cc(O)cc(C)c1C[C@H](N)[C@@H](O)C/C=C/[C@H](O)[C@@H](Cc1ccccc1)C(=O)NCCc1ccccc1`, for which the Ki was determined as 99 nM in assay [1], 0.29 nM on Mu-type opioid receptor [5] and 42 nM in assay [6]. Also, the Ratio in assay [2] was 340; in assay [3], 140. This molecule had a GTP-gamma35S bound at Mu-type opioid receptor [4] of 40%.

The EC50 is the concentration that produces a half-maximal response. For `Cc1cc(O)cc(C)c1C[C@H](N)[C@@H](O)C/C=C/[C@@H](O)[C@@H](Cc1ccccc1)C(=O)N[C@@H](Cc1ccccc1)C(N)=O`, the figures for the Ki (in assay [1]; at Mu-type opioid receptor [5]; in assay [6]) were 36 nM, 0.42 nM and 21 nM, respectively. Moreover, the Ratio in assay [2] was 86; in assay [3], 49. Besides, the GTP-gamma35S bound at Mu-type opioid receptor [4] amounted to 75%. In addition, on Mu-type opioid receptor [8], the EC50 was determined as 7.9 nM.

`Cc1cc(O)cc(C)c1C[C@H](N)[C@@H](O)C/C=C/[C@@H](O)[C@H](Cc1ccccc1)C(=O)N[C@@H](Cc1ccccc1)C(N)=O`: the Ki was determined as 230 nM in assay [1], 1.2 nM at Mu-type opioid receptor [5] and 50 nM in assay [6]. Moreover, the Ratio in assay [2] is 190; in assay [3], 41. In addition, at Mu-type opioid receptor [4], the GTP-gamma35S bound was determined as 32%.

For the molecule `Cc1cc(O)cc(C)c1C[C@H](N)[C@@H](O)C/C=C/[C@H](O)[C@@H](Cc1ccccc1)C(=O)N[C@@H](Cc1ccccc1)C(N)=O`, the values for the inhibition constant Ki (in assay [1]; at Mu-type opioid receptor [5]; in assay [6]) were 40 nM, 0.17 nM and 22 nM, respectively. Moreover, the Ratio in assay [2] came out at 230; in assay [3], 130. The GTP-gamma35S bound at Mu-type opioid receptor [4] came out at 35%.

Consider `Cc1cc(O)cc(C)c1C[C@H](N)[C@H](O)C/C=C/[C@H](O)[C@@H](Cc1ccccc1)C(=O)NCCc1ccccc1`, for which the Ki in assay [1] turned out to be 123 nM; at Mu-type opioid receptor [5], 0.24 nM; in assay [6] it was 51 nM. The Ratio in assay [2] turned out to be 510; in assay [3] it was 210. For the same molecule, the GTP-gamma35S bound at Mu-type opioid receptor [4] amounted to 49%. Besides, the EC50 at Mu-type opioid receptor [8] came out at 49 nM.

As to `NC(=O)[C@H](Cc1ccccc1)NC(=O)[C@H](Cc1ccccc1)NC(=O)[C@H]1CCCN1C(=O)[C@@H](N)Cc1ccccc1`, the Ratio was […] in assay [2] and […] in assay [3]. On Mu-type opioid receptor [4], this molecule showed a GTP-gamma35S bound of 100%.

Turning to `Cc1cc(O)cc(C)c1C[C@H](N)[C@@H](O)C/C=C/[C@H](O)[C@@H](Cc1ccccc1)C(=O)N[C@H](CO)Cc1ccccc1`, the Ki is 54 nM in assay [1], 0.16 nM at Mu-type opioid receptor [5] and 69 nM in assay [6]. Besides, the Ratio in assay [2] is 340; in assay [3], 430. In addition, the GTP-gamma35S bound on Mu-type opioid receptor [4] stood at 44%.

For `Cc1cc(O)cc(C)c1C[C@H](N)[C@@H](O)C/C=C/[C@@H](O)[C@@H](Cc1ccccc1)C(=O)NCCc1ccccc1`, the Ki worked out at 26 nM in assay [1], 0.37 nM on Mu-type opioid receptor [5] and 64 nM in assay [6]. The Ratio in assay [2] was 70; in assay [3] it was 170. The GTP-gamma35S bound on Mu-type opioid receptor [4] was determined as 48%.

`Cc1cc(O)cc(C)c1C[C@H](N)[C@@H](O)C/C=C/[C@H](O)[C@@H](Cc1ccccc1)C(=O)OCCc1ccccc1`: the Ki was 56 nM in assay [1] and 0.24 nM at Mu-type opioid receptor [5]. In addition, the GTP-gamma35S bound on Mu-type opioid receptor [4] is 79%. At Mu-type opioid receptor [8], a half-maximal effect (EC50) was put at 4.2 nM.

Consider `NC(=O)[C@H](Cc1ccccc1)NC(=O)[C@H](Cc1ccccc1)NC(=O)[C@@H]1CCCN1C(=O)[C@@H](N)Cc1ccccc1`, for which the figures for the Ki (in assay [1] (hek293); on Mu-type opioid receptor [5] (cho); in assay [6]) were […], 0.69 nM and 10400 nM, respectively. The molecule further came in with an EC50 at Mu-type opioid receptor [8] of 31 nM.
